Assay results from ChEMBL document CHEMBL3616437, “Thiazole compounds with activity against Cryptococcus gattii and Cryptococcus neoformans in vitro” (Eur J Med Chem, 2015).
Active and inactive are the calls of the source. The rule behind the calls is not given here.

Key:
[1] = tested on: Cryptococcus neoformans; assay: Antifungal activity against Cryptococcus neoformans VM-MCMMPI assessed as reduction in cell viability at 1.9 uM after 6 to 72 hrs by MTT assay; format: functional
[2] = tested on: Cryptococcus neoformans; assay: Antifungal activity against Cryptococcus neoformans ATCC 24067 assessed as reduction in cell viability at 1.9 uM after 6 to 72 hrs by MTT assay; format: functional
[3] = tested on: Cryptococcus neoformans; assay: Antifungal activity against Cryptococcus neoformans ATCC 62066 assessed as reduction in cell viability at 1.9 uM after 6 to 72 hrs by MTT assay; format: functional
[4] = tested on: Cryptococcus neoformans; assay: Antifungal activity against Cryptococcus neoformans CN31 assessed as reduction in cell viability at 1.9 uM after 6 to 72 hrs by MTT assay; format: functional
[5] = tested on: Cryptococcus neoformans; assay: Antifungal activity against Cryptococcus neoformans 27JF assessed as reduction in cell viability at 1.9 uM after 6 to 72 hrs by MTT assay; format: functional
[6] = tested on: Cryptococcus neoformans; assay: Antifungal activity against Cryptococcus neoformans ATCC 28957 assessed as reduction in cell viability at 1.9 uM after 6 to 72 hrs by MTT assay; format: functional
[7] = tested on: Cryptococcus neoformans; assay: Antifungal activity against Cryptococcus neoformans 5396 assessed as reduction in cell viability at 1.9 uM after 6 to 72 hrs by MTT assay; format: functional
[8] = tested on: Cryptococcus gattii species complex; assay: Antifungal activity against Cryptococcus gattii LMM818 assessed as reduction in cell viability at 0.12 uM after 6 to 72 hrs by MTT assay; format: functional, Cryptococcus bacillisporus
[9] = tested on: Cryptococcus neoformans; assay: Antifungal activity against Cryptococcus neoformans ATCC 28957 assessed as reduction in cell viability at 0.12 uM after 6 to 72 hrs by MTT assay; format: functional
[10] = tested on: Cryptococcus neoformans; assay: Antifungal activity against Cryptococcus neoformans 5396 assessed as reduction in cell viability at 0.12 uM after 6 to 72 hrs by MTT assay; format: functional
[11] = tested on: Cryptococcus gattii species complex; assay: Antifungal activity against Cryptococcus gattii 135L/03 assessed as reduction in cell viability at 0.12 uM after 6 to 72 hrs by MTT assay; format: functional, Cryptococcus bacillisporus
[12] = tested on: Cryptococcus gattii species complex; assay: Post-antifungal activity against Cryptococcus gattii L27/01 assessed as organism required time to achieve cell population of 10^4 cells/ml at 0.11 uM treated for 1 hr by MTT assay; format: functional, Cryptococcus bacillisporus
[13] = tested on: Cryptococcus gattii species complex; assay: Antifungal activity against Cryptococcus gattii ATCC 24065 assessed as reduction in cell viability at 0.12 uM after 6 to 72 hrs by MTT assay
[14] = tested on: Cryptococcus gattii species complex; assay: Antifungal activity against Cryptococcus gattii 547/OTTI-97-PI-10 assessed as reduction in cell viability at 0.12 uM after 6 to 72 hrs by MTT assay; format: functional, Cryptococcus bacillisporus
[15] = tested on: Cryptococcus neoformans; assay: Antifungal activity against Cryptococcus neoformans 96806 assessed as reduction in cell viability at 0.12 uM after 6 to 72 hrs by MTT assay; format: functional
[16] = tested on: Cryptococcus gattii species complex; assay: Antifungal activity against Cryptococcus gattii 196L/03 assessed as reduction in cell viability at 0.12 uM after 6 to 72 hrs by MTT assay; format: functional, Cryptococcus bacillisporus
[17] = tested on: Cryptococcus neoformans; assay: Antifungal activity against Cryptococcus neoformans 27JF assessed as reduction in cell viability at 0.9 uM after 6 to 72 hrs by MTT assay; format: functional
[18] = tested on: Cryptococcus neoformans; assay: Antifungal activity against Cryptococcus neoformans CN31 assessed as reduction in cell viability at 0.9 uM after 6 to 72 hrs by MTT assay; format: functional
[19] = tested on: Cryptococcus gattii species complex; assay: Post-antifungal activity against Cryptococcus gattii L27/01 assessed as organism required time to achieve cell population of 10^4 cells/ml at 0.45 uM treated for 1 hr by MTT assay in presence of 0.11 uM amphotericin B; format: functional, Cryptococcus bacillisporus
[20] = tested on: Cryptococcus gattii species complex; assay: Antifungal activity against Cryptococcus gattii 196L/03 assessed as reduction in ergosterol content at MIC after 24 hrs by spectrophotometric analysis in presence of amphotericin B; format: functional, organism-based; conditions: Cryptococcus bacillisporus
Procedure, shortened: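 Pellet washed and weighed, then saponified in 25% ethanolic KOH at 85°C for 1 h. Extracted with water and n-heptane, read at 282 and 230 nm. Ergosterol taken from a standard curve and expressed as % of growth control.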

[21] = tested on: Cryptococcus neoformans; assay: Antifungal activity against Cryptococcus neoformans F10 assessed as reduction in cell viability at 26 uM after 6 to 72 hrs by MTT assay; format: functional
Procedure, shortened: (§1)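 Time-kill setup: colonies from two 48 h, 35°C SDA passages were suspended in saline to 70% transmittance at 530 nm. They were then diluted to 1-5 x10^3 cells/mL in RPMI with L-glutamine buffered to pH 7.0 with 0.165 M MOPS. Plates were incubated at 35°C for 0-72 h, then MTT (5.0 mg/mL) was added for 3 h. After isopropanol, absorbance was read at 490 nm. Drug-free controls were included, results were confirmed by SDA colony counts, and assays were run in triplicate.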

[22] = tested on: Cryptococcus neoformans; assay: Antifungal activity against Cryptococcus neoformans ATCC 28957 assessed as reduction in cell viability at 26 uM after 6 to 72 hrs by MTT assay; format: functional; procedure, shortened: as §1
[23] = tested on: Cryptococcus neoformans; assay: Antifungal activity against Cryptococcus neoformans 27JF assessed as reduction in cell viability at 26 uM after 6 to 72 hrs by MTT assay; format: functional; procedure, shortened: as §1
[24] = tested on: Cryptococcus neoformans; assay: Antifungal activity against Cryptococcus neoformans ATCC 24067 assessed as reduction in cell viability at 26 uM after 6 to 72 hrs by MTT assay; format: functional; procedure, shortened: as §1
[25] = tested on: Cryptococcus neoformans; assay: Antifungal activity against Cryptococcus gattii ATCC 24065 assessed as reduction in cell viability at 26 uM after 6 to 72 hrs by MTT assay; format: functional, Cryptococcus bacillisporus; procedure, shortened: as §1
[26] = tested on: Cryptococcus gattii species complex; assay: Antifungal activity against Cryptococcus gattii ICB181 assessed as reduction in cell viability at 26 uM after 6 to 72 hrs by MTT assay; format: functional, Cryptococcus bacillisporus; procedure, shortened: as §1
[27] = tested on: Cryptococcus neoformans; assay: Antifungal activity against Cryptococcus neoformans 5396 assessed as reduction in cell viability at 26 uM after 6 to 72 hrs by MTT assay; format: functional; procedure, shortened: as §1
[28] = tested on: Cryptococcus gattii species complex; assay: Antifungal activity against Cryptococcus gattii 547/OTTI-97-PI-10 assessed as reduction in cell viability at 26 uM after 6 to 72 hrs by MTT assay; format: functional, Cryptococcus bacillisporus; procedure, shortened: as §1
[29] = tested on: Cryptococcus gattii species complex; assay: Antifungal activity against Cryptococcus gattii 196L/03 assessed as reduction in cell viability at 26 uM after 6 to 72 hrs by MTT assay; format: functional, Cryptococcus bacillisporus; procedure, shortened: as §1
[30] = tested on: Cryptococcus gattii species complex; assay: Antifungal activity against Cryptococcus gattii 1913ER assessed as reduction in cell viability at 26 uM after 6 to 72 hrs by MTT assay; format: functional, Cryptococcus bacillisporus; procedure, shortened: as §1

`C(=N\Nc1nc(-c2ccccc2)cs1)/C1CCCCC1` showed an Activity [1] of 90%, an Activity [2] of 90% and an Activity [3] of 90%. For the same compound, the Activity [4] was 90%, the Activity [5] was 90% and the Activity [6] was 90%. For the same compound, the Activity [7] was 90%.
For `C[C@@H]1[C@H](O)[C@@H](C)/C=C/C=C/C=C/C=C/C=C/C=C/C=C/[C@H](O[C@@H]2O[C@H](C)[C@@H](O)[C@H](N)[C@@H]2O)C[C@@H]2O[C@](O)(C[C@@H](O)C[C@@H](O)[C@H](O)CC[C@@H](O)C[C@@H](O)CC(=O)O[C@H]1C)C[C@H](O)[C@H]2C(=O)O` [AMPHOTERICIN B], the Activity [8] was 90%, the Activity [9] was 90% and the Activity [10] was 90%. It also gave an Activity [11] of 90%, a Time [12] of 2.65 h and an Activity [13] of 90%. For the same compound, the Activity [14] was 90%, the Activity [15] was 90% and the Activity [16] was 90%.
`COc1ccc(-c2csc(N/N=C(\C)CCO)n2)cc1` showed an Activity [17] of 90%, an Activity [18] of 90% and a Time [19] of 2.15 h. The Activity [20] was “inactive”.
`OC(Cn1cncn1)(Cn1cncn1)c1ccc(F)cc1F` [FLUCONAZOLE] showed an Activity [21] of 80%, an Activity [22] of 80% and an Activity [23] of 80%. For the same compound, the Activity [24] was 80%, the Activity [25] was 80% and the Activity [26] was 80%. The Activity [27] was 80%, the Activity [28] was 80% and the Activity [29] was 80%. For the same compound, the Activity [30] was 80%.
